Measurements as given in ChEMBL document CHEMBL4014335, “Activation of Phenyl 4-(2-Oxo-3-alkylimidazolidin-1-yl)benzenesulfonates Prodrugs by CYP1A1 as New Antimitotics Targeting Breast Cancer Cells” (J Med Chem, 2017).

What was measured:
[1] = Selectivity ratio of IC50 for human M21 cells to IC50 for human MCF7 cells; type: functional
Outline: (§1)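 Ratio is IC50 in reference line over IC50 in sensitive line. […] Cells in DMEM with 5% calf serum at 37 °C. At least two experiments, triplicate cultures; assay accepted when relative SD < 10%.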

[2] = tested on: MCF7; test: Antiproliferative activity against human MCF7 cells after 48 hrs by SRB assay; type: functional, cell-based; details: MCF7, 48 h
Outline: (§2)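 SRB assay run as in the NCI screen with slight modifications. Seeding: HT-29 5.0 x 10^3, M21 3.5 x 10^3, MCF7 7.5 x 10^3 cells; cells preincubated 24 h. Drug in DMSO added at 0.75 to 1.0 x 10^5 nM for 48 h. TCA fixation, sulforhodamine B staining, absorbance 530-565 nm. At least two experiments in triplicate; runs accepted only when relative SD < 10%.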

[3] = tested on: M21; test: Antiproliferative activity against human M21 cells after 48 hrs by SRB assay; type: functional, cell-based; details: M21, 48 h; outline: as §2
[4] = tested on: HT-29; test: Antiproliferative activity against human HT-29 cells after 48 hrs by SRB assay; type: functional, cell-based; details: HT-29, 48 h; outline: as §2
[5] = Selectivity ratio of IC50 for human HT-29 cells to IC50 for human MCF7 cells; type: functional; outline: as §1

Row | IC50 [2] | IC50 [4] | SMILES | Ratio IC50 [1] | IC50 [3] | Ratio IC50 [5]
1 | 86 µM | 65 µM | CCCN1CCN(c2ccc(S(=O)(=O)Oc3cccc(C)c3)cc2)C1=O | 0.3 | 28 µM | 0.8
2 | 24 µM | 18 µM | CCCN1CCN(c2ccc(S(=O)(=O)Oc3cccc(F)c3)cc2)C1=O | 0.5 | 12 µM | 0.8
3 | > 100 µM | 12 µM | CN1CCN(c2ccc(S(=O)(=O)Oc3ccc(Cl)cc3)cc2)C1=O | – | 43 µM | –
4 | > 100 µM | > 100 µM | CCN1CCN(c2ccc(S(=O)(=O)Oc3ccccc3OC)cc2)C1=O | – | > 100 µM | –
5 | > 100 µM | > 100 µM | CCCN1CCN(c2ccc(S(=O)(=O)Oc3ccccc3C)cc2)C1=O | – | > 100 µM | –
6 | 2.5 µM | 3.8 µM | CCN1CCN(c2ccc(S(=O)(=O)Oc3cccc(Br)c3)cc2)C1=O | 1.4 | 3.4 µM | 1.5
7 | 2.9 µM | 2.5 µM | CN1CCN(c2ccc(S(=O)(=O)Oc3c(Cl)cc(Cl)cc3Cl)cc2)C1=O | 0.6 | 1.7 µM | 0.9
8 | 8.8 µM | > 100 µM | CCCCN1CCN(c2ccc(S(=O)(=O)Oc3ccccc3)cc2)C1=O | >11 | > 100 µM | >11
9 | > 100 µM | 60 µM | CCN1CCN(c2ccc(S(=O)(=O)Oc3ccc(OC)cc3)cc2)C1=O | – | 26 µM | –
10 | 64 µM | 25 µM | CCCN1CCN(c2ccc(S(=O)(=O)Oc3ccc(C)cc3)cc2)C1=O | 0.4 | 28 µM | 0.4
11 | > 100 µM | 26 µM | CN1CCN(c2ccc(S(=O)(=O)Oc3cccc([N+](=O)[O-])c3)cc2)C1=O | – | 23 µM | –
12 | 2.3 µM | > 100 µM | CCCN1CCN(c2ccc(S(=O)(=O)Oc3ccccc3CC)cc2)C1=O | >22 | > 50 µM | >43
13 | > 100 µM | > 100 µM | Cc1ccc(OS(=O)(=O)c2ccc(N3CCN(C)C3=O)cc2)cc1 | – | > 100 µM | –
14 | > 100 µM | > 100 µM | CCN1CCN(c2ccc(S(=O)(=O)Oc3cccc(F)c3)cc2)C1=O | – | 11 µM | –
15 | 0.34 µM | 21 µM | CCCCN1CCN(c2ccc(S(=O)(=O)Oc3ccc(OC)c(OC)c3)cc2)C1=O | >300 | > 100 µM | 61
16 | 0.49 µM | 13 µM | CCCCN1CCN(c2ccc(S(=O)(=O)Oc3cccc(OC)c3)cc2)C1=O | 61 | 30 µM | 27
17 | 6.3 µM | 25 µM | CCCN1CCN(c2ccc(S(=O)(=O)Oc3cccc(OC)c3)cc2)C1=O | 1.6 | 10 µM | 4
18 | 5.4 µM | 6.8 µM | CCN1CCN(c2ccc(S(=O)(=O)Oc3cccc(Cl)c3)cc2)C1=O | 0.7 | 3.9 µM | 1.3
19 | 39.1 µM | 37 µM | CCN1CCN(c2ccc(S(=O)(=O)Oc3ccc(OC)c(OC)c3)cc2)C1=O | 0.9 | 35 µM | 1
20 | 0.23 µM | 0.19 µM | COc1cc(OC)cc(OS(=O)(=O)c2ccc(N3CCN(C)C3=O)cc2)c1 | 0.4 | 0.082 µM | 0.9
21 | 2.2 µM | 2.1 µM | CN1CCN(c2ccc(S(=O)(=O)Oc3cccc(Cl)c3)cc2)C1=O | 0.7 | 1.6 µM | 0.9
22 | 0.4 µM | > 100 µM | CCCCN1CCN(c2ccc(S(=O)(=O)Oc3cc(F)cc(F)c3)cc2)C1=O | >250 | > 100 µM | >250
23 | 0.085 µM | 16 µM | CCCCN1CCN(c2ccc(S(=O)(=O)Oc3cccc(Br)c3)cc2)C1=O | 410 | 35 µM | 190
24 | 0.058 µM | 9.6 µM | CCCCN1CCN(c2ccc(S(=O)(=O)Oc3cccc(I)c3)cc2)C1=O | 400 | 23 µM | 170
25 | 26 µM | 4.6 µM | CCc1ccccc1OS(=O)(=O)c1ccc(N2CCN(C)C2=O)cc1 | 0.1 | 2.3 µM | 0.2

Row | IC50 [2] | IC50 [4] | SMILES | Ratio IC50 [1] | IC50 [3] | Ratio IC50 [5]
26 | 6.8 µM | 14 µM | CCCN1CCN(c2ccc(S(=O)(=O)Oc3ccc(OC)c(OC)c3)cc2)C1=O | 4.1 | 28 µM | 2
27 | 0.06 µM | > 100 µM | CCCCN1CCN(c2ccc(S(=O)(=O)Oc3cc(Cl)cc(Cl)c3)cc2)C1=O | 970 | 58 µM | >1700
28 | 1.5 µM | 1.3 µM | CN1CCN(c2ccc(S(=O)(=O)Oc3cccc(Br)c3)cc2)C1=O | 0.9 | 1.3 µM | 0.8
29 | > 100 µM | > 100 µM | CN1CCN(c2ccc(S(=O)(=O)Oc3cccc(F)c3)cc2)C1=O | – | 5.8 µM | –
30 | 0.7 µM | 0.64 µM | CCN1CCN(c2ccc(S(=O)(=O)Oc3cc(OC)c(OC)c(OC)c3)cc2)C1=O | 1.2 | 0.87 µM | 0.9
31 | > 100 µM | 56 µM | CCCN1CCN(c2ccc(S(=O)(=O)Oc3c(Cl)cc(Cl)cc3Cl)cc2)C1=O | – | 56 µM | –
32 | 0.058 µM | 43 µM | CCCCN1CCN(c2ccc(S(=O)(=O)Oc3cc(Br)cc(Br)c3)cc2)C1=O | >1700 | > 100 µM | 740
33 | 0.12 µM | 0.062 µM | COc1cc(OS(=O)(=O)c2ccc(N3CCN(C)C3=O)cc2)cc(OC)c1OC | 0.5 | 0.054 µM | 0.5
34 | 20 µM | 16 µM | CCCN1CCN(c2ccc(S(=O)(=O)Oc3ccc(OC)cc3)cc2)C1=O | 1.2 | 23 µM | 0.8
35 | 12 µM | 12 µM | COc1ccc(OS(=O)(=O)c2ccc(N3CCN(C)C3=O)cc2)cc1OC | 0.72 | 8.5 µM | 1
36 | 5.6 µM | 4.8 µM | Cc1ccccc1OS(=O)(=O)c1ccc(N2CCN(C)C2=O)cc1 | 0.5 | 2.9 µM | 0.9
37 | 13 µM | 19 µM | CCCN1CCN(c2ccc(S(=O)(=O)Oc3cc(Cl)c(Cl)cc3Cl)cc2)C1=O | 1.2 | 15 µM | 1.5
38 | 19 µM | > 100 µM | CCCN1CCN(c2ccc(S(=O)(=O)Oc3cccc([N+](=O)[O-])c3)cc2)C1=O | 2 | 38 µM | >5.3
39 | 0.38 µM | 13 µM | CCCN1CCN(c2ccc(S(=O)(=O)Oc3cccc(Cl)c3)cc2)C1=O | 23 | 8.6 µM | 34
40 | 0.63 µM | 0.6 µM | CN1CCN(c2ccc(S(=O)(=O)Oc3cc(Cl)c(Cl)cc3Cl)cc2)C1=O | 0.7 | 0.42 µM | 1
41 | 26 µM | 26 µM | COc1ccccc1OS(=O)(=O)c1ccc(N2CCN(C)C2=O)cc1 | 0.8 | 21 µM | 1
42 | 0.27 µM | 16 µM | CCCN1CCN(c2ccc(S(=O)(=O)Oc3cc(OC)cc(OC)c3)cc2)C1=O | 120 | 33 µM | 59
43 | 3.8 µM | > 100 µM | CCCCN1CCN(c2ccc(S(=O)(=O)Oc3ccccc3OC)cc2)C1=O | >26 | > 100 µM | >26
44 | 1.9 µM | 3.1 µM | CCN1CCN(c2ccc(S(=O)(=O)Oc3cccc(I)c3)cc2)C1=O | 1.2 | 2.2 µM | 1.7
45 | 0.11 µM | 21 µM | CCCCN1CCN(c2ccc(S(=O)(=O)Oc3cccc(Cl)c3)cc2)C1=O | 820 | 90 µM | 190
46 | 0.76 µM | > 100 µM | CCCCN1CCN(c2ccc(S(=O)(=O)Oc3ccc(F)c(F)c3)cc2)C1=O | >130 | > 100 µM | >130
47 | 13 µM | > 100 µM | CCCN1CCN(c2ccc(S(=O)(=O)Oc3ccccc3OC)cc2)C1=O | >7.7 | > 100 µM | >7.7
48 | 18 µM | 15 µM | CCCN1CCN(c2ccc(S(=O)(=O)Oc3ccc(Cl)cc3)cc2)C1=O | 1.9 | 34 µM | 0.8
49 | 1.5 µM | 26 µM | CCCN1CCN(c2ccc(S(=O)(=O)Oc3ccc(C)cc3C)cc2)C1=O | 6.5 | 9.7 µM | 17
50 | > 100 µM | > 100 µM | CN1CCN(c2ccc(S(=O)(=O)Oc3ccc(F)cc3)cc2)C1=O | – | > 100 µM | –
